Values after ≈ are worked out from the molar mass of the structure shown.
Tests used:
Pseudomonas aeruginosa [1] = assay: Synergistic antibacterial activity against Pseudomonas aeruginosa NCTC 13437 assessed as rifampicin MIC at <=0.25 times MIC incubated for overnight by microbroth dilution checkerboard assay; type: functional
Method in brief: (§1)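 Checkerboard microdilution in Tryptic Soy Broth, run like the MIC assay. Overnight TSB cultures were back-diluted to OD 0.01 and added 1:1 to the combined two-fold series of both agents, then incubated overnight at 37 °C. Growth/no-growth was called at <0.1 OD600. MICs alone were read on the same plates. FIC index came from the most synergistic well; three independent repeats, mean ± SD.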

Pseudomonas aeruginosa [2] = assay: Synergistic antibacterial activity against Pseudomonas aeruginosa NCTC 13437 assessed as fold change in rifampicin MIC at <=0.25 times MIC incubated for overnight by microbroth dilution checkerboard assay relative to rifampicin alone; type: functional; method in brief: as §1
Acinetobacter baumannii [3] = assay: Synergistic antibacterial activity against Acinetobacter baumannii AYE assessed as rifampicin MIC at <=0.25 times MIC incubated for overnight by microbroth dilution checkerboard assay; type: functional
Method in brief: (§2)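 Checkerboard microdilution under MIC conditions (TSB, overnight, 37 °C). Two-fold series of each agent were combined on one plate before bacteria were added, and single-agent MICs were measured on the same plate. FIC = sum of combination MIC/alone MIC for each agent, taken from the most synergistic well. Three independent repeats, mean ± SD. ≤0.5 was taken as strong synergy and 0.5–<1 as weak.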

Escherichia coli [4] = assay: Synergistic antibacterial activity against Escherichia coli NCTC 12923 assessed as rifampicin MIC at <=0.25 times MIC incubated for overnight by microbroth dilution checkerboard assay; type: functional; method in brief: as §2
Escherichia coli [5] = assay: Antibacterial activity against Escherichia coli NCTC 12923 assessed as bacterial growth inhibition incubated for overnight by microbroth dilution method; type: functional
Method in brief: (§3)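 Broth microdilution in Tryptic Soy Broth. DMSO stocks were diluted in TSB as 2-fold series. Overnight TSB cultures were back-diluted to OD 0.01 and mixed 1:1 with compound. Incubation was overnight at 37 °C. MIC was the lowest concentration without visible growth (<0.1 OD600). DMSO vehicle was checked at equivalent concentrations.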

Acinetobacter baumannii [6] = assay: Antibacterial activity against Acinetobacter baumannii ATCC 17978 assessed as bacterial growth inhibition incubated for overnight by microbroth dilution method; type: functional; method in brief: as §3
Pseudomonas aeruginosa [7] = assay: Antibacterial activity against Pseudomonas aeruginosa PAO1 assessed as bacterial growth inhibition incubated for overnight by microbroth dilution method; type: functional; method in brief: as §3
Acinetobacter baumannii [8] = assay: Synergistic antibacterial activity against Acinetobacter baumannii ATCC 17978 assessed as fold change in rifampicin MIC at <=0.25 times MIC incubated for overnight by microbroth dilution checkerboard assay relative to rifampicin alone; type: functional; method in brief: as §2
Klebsiella pneumoniae [9] = assay: Synergistic antibacterial activity against […] Klebsiella pneumoniae M6 assessed as novobiocin MIC at <=0.25 times MIC incubated for overnight by microbroth dilution checkerboard assay; type: functional
Method in brief: (§4)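 Checkerboard run under the MIC conditions (TSB, overnight, 37 °C). Antibiotic and lipoguanidine 2-fold series were combined on one plate before bacteria were added. Growth/no-growth was scored as for the MIC (<0.1 OD600). Single-agent MICs were measured on the same plates. Three independent repeats were done.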

Escherichia coli [10] = assay: Synergistic antibacterial activity against Escherichia coli NCTC 12923 assessed as novobiocin MIC at <=0.25 times MIC incubated for overnight by microbroth dilution checkerboard assay; type: functional; method in brief: as §2
Klebsiella pneumoniae [11] = assay: Synergistic antibacterial activity against […] Klebsiella pneumoniae M6 assessed as rifampicin MIC at <=0.25 times MIC incubated for overnight by microbroth dilution checkerboard assay; type: functional; method in brief: as §4
Acinetobacter baumannii [12] = assay: Synergistic antibacterial activity against Acinetobacter baumannii AYE assessed as novobiocin MIC at <=0.25 times MIC incubated for overnight by microbroth dilution checkerboard assay; type: functional; method in brief: as §2
Pseudomonas aeruginosa [13] = assay: Synergistic antibacterial activity against Pseudomonas aeruginosa PAO1 assessed as novobiocin MIC at <=0.25 times MIC incubated for overnight by microbroth dilution checkerboard assay; type: functional; method in brief: as §1
Escherichia coli [14] = assay: Synergistic antibacterial activity against Escherichia coli NCTC 12923 assessed as fold change in novobiocin MIC at <=0.25 times MIC incubated for overnight by microbroth dilution checkerboard assay relative to novobiocin alone; type: functional; method in brief: as §2
Erythrocyte = assay: Hemolytic activity in human Red blood cells at 512 microg/ml measured after 1 hrs by absorbance based assay; type: toxicity, cell-based; conditions: dose 512 µg/ml
Method in brief: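 Titrations in PBS were incubated with freshly collected human red blood cells for 1 h at 37 °C. Controls were 0.1% Triton-X-100 (full lysis) and PBS alone (no lysis). After centrifugation, supernatant OD550 was read. % haemolysis = (AP−AB)/(AC−AB)×100. Data are means and standard error of three biological replicates.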

Klebsiella pneumoniae [15] = assay: Synergistic antibacterial activity against Klebsiella pneumoniae NCTC 13368 assessed as fold change in novobiocin MIC at <=0.25 times MIC incubated for overnight by microbroth dilution checkerboard assay relative to novobiocin alone; type: functional; method in brief: as §2
Pseudomonas aeruginosa [16] = assay: Antibacterial activity against Pseudomonas aeruginosa NCTC 13437 assessed as bacterial growth inhibition incubated for overnight by microbroth dilution method; type: functional; method in brief: as §3
Pseudomonas aeruginosa [17] = assay: Synergistic antibacterial activity against Pseudomonas aeruginosa PAO1 assessed as rifampicin MIC at <=0.25 times MIC incubated for overnight by microbroth dilution checkerboard assay; type: functional; method in brief: as §1
Klebsiella pneumoniae [18] = assay: Synergistic antibacterial activity against […] Klebsiella pneumoniae NCTC 13368 assessed as novobiocin MIC at <=0.25 times MIC incubated for overnight by microbroth dilution checkerboard assay; type: functional; method in brief: as §4
Pseudomonas aeruginosa [19] = assay: Synergistic antibacterial activity against Pseudomonas aeruginosa PAO1 assessed as fold change in rifampicin MIC at <=0.25 times MIC incubated for overnight by microbroth dilution checkerboard assay relative to rifampicin alone; type: functional; method in brief: as §1
Acinetobacter baumannii [20] = assay: Synergistic antibacterial activity against Acinetobacter baumannii AYE assessed as fold change in rifampicin MIC at <=0.25 times MIC incubated for overnight by microbroth dilution checkerboard assay relative to rifampicin alone; type: functional; method in brief: as §2
Klebsiella pneumoniae [21] = assay: Synergistic antibacterial activity against Klebsiella pneumoniae NCTC 13368 assessed as fold change in rifampicin MIC at <=0.25 times MIC incubated for overnight by microbroth dilution checkerboard assay relative to rifampicin alone; type: functional; method in brief: as §4
Pseudomonas aeruginosa [22] = assay: Synergistic antibacterial activity against Pseudomonas aeruginosa PAO1 assessed as fold change in novobiocin MIC at <=0.25 times MIC incubated for overnight by microbroth dilution checkerboard assay relative to novobiocin alone; type: functional; method in brief: as §1
Acinetobacter baumannii [23] = assay: Synergistic antibacterial activity against Acinetobacter baumannii ATCC 17978 assessed as rifampicin MIC at <=0.25 times MIC incubated for overnight by microbroth dilution checkerboard assay; type: functional; method in brief: as §2
Klebsiella pneumoniae [24] = assay: Synergistic antibacterial activity against Klebsiella pneumoniae NCTC 13368 assessed as rifampicin MIC at <=0.25 times MIC incubated for overnight by microbroth dilution checkerboard assay; type: functional; method in brief: as §2
Klebsiella pneumoniae [25] = assay: Antibacterial activity against Klebsiella pneumoniae M6 assessed as bacterial growth inhibition incubated for overnight by microbroth dilution method
Pseudomonas aeruginosa [26] = assay: Synergistic antibacterial activity against Pseudomonas aeruginosa NCTC 13437 assessed as novobiocin MIC at <=0.25 times MIC incubated for overnight by microbroth dilution checkerboard assay; type: functional; method in brief: as §1
Klebsiella pneumoniae [27] = assay: Antibacterial activity against ESBL Klebsiella pneumoniae NCTC 13368 assessed as bacterial growth inhibition incubated for overnight by microbroth dilution method
Klebsiella pneumoniae [28] = assay: Synergistic antibacterial activity against Klebsiella pneumoniae M6 assessed as fold change in novobiocin MIC at <=0.25 times MIC incubated for overnight by microbroth dilution checkerboard assay relative to novobiocin alone; type: functional; method in brief: as §2
Acinetobacter baumannii [29] = assay: Synergistic antibacterial activity against Acinetobacter baumannii ATCC 17978 assessed as novobiocin MIC at <=0.25 times MIC incubated for overnight by microbroth dilution checkerboard assay; type: functional; method in brief: as §2
Pseudomonas aeruginosa [30] = assay: Synergistic antibacterial activity against Pseudomonas aeruginosa NCTC 13437 assessed as fold change in novobiocin MIC at <=0.25 times MIC incubated for overnight by microbroth dilution checkerboard assay relative to novobiocin alone; type: functional; method in brief: as §2
Acinetobacter baumannii [31] = assay: Synergistic antibacterial activity against Acinetobacter baumannii ATCC 17978 assessed as fold change in novobiocin MIC at <=0.25 times MIC incubated for overnight by microbroth dilution checkerboard assay relative to novobiocin alone; type: functional; method in brief: as §2
Acinetobacter baumannii [32] = assay: Synergistic antibacterial activity against Acinetobacter baumannii AYE assessed as fold change in novobiocin MIC at <=0.25 times MIC incubated for overnight by microbroth dilution checkerboard assay relative to novobiocin alone; type: functional; method in brief: as §2
Acinetobacter baumannii [33] = assay: Antibacterial activity against Acinetobacter baumannii AYE assessed as bacterial growth inhibition incubated for overnight by microbroth dilution method; type: functional; method in brief: as §3
Escherichia coli [34] = assay: Synergistic antibacterial activity against Escherichia coli NCTC 12923 assessed as fold change in rifampicin MIC at <=0.25 times MIC incubated for overnight by microbroth dilution checkerboard assay relative to rifampicin alone; type: functional; method in brief: as §2

For CCCCCCCCCCNC(=N)NCCCCNC(=N)N, the MIC (Pseudomonas aeruginosa [1]) was at most 0.125 µg/mL, the “fold change (FC)” value (Pseudomonas aeruginosa [2]) was “>=4” and the MIC (Acinetobacter baumannii [3]) was at most 0.125 µg/mL. The MIC (Escherichia coli [4]) was at most 0.125 µg/mL, the MIC (Escherichia coli [5]) was 64 µg/mL (≈ 205 µM) and the MIC (Acinetobacter baumannii [6]) was over 128 µg/mL. The MIC (Pseudomonas aeruginosa [7]) was 64 µg/mL (≈ 205 µM), the “fold change (FC)” value (Acinetobacter baumannii [8]) was “>=4” and the MIC (Klebsiella pneumoniae [9]) was 1 µg/mL. The MIC (Escherichia coli [10]) was 2 µg/mL, the MIC (Klebsiella pneumoniae [11]) was at most 0.125 µg/mL and the MIC (Acinetobacter baumannii [12]) was 0.125 µg/mL. The MIC (Pseudomonas aeruginosa [13]) was 4 µg/mL, the “fold change (FC)” value (Escherichia coli [14]) was “>=4” and the Activity (Erythrocyte) was “Toxic”. For the same compound, the “fold change (FC)” value (Klebsiella pneumoniae [15]) was “>=4”, the MIC (Pseudomonas aeruginosa [16]) was over 128 µg/mL and the MIC (Pseudomonas aeruginosa [17]) was 2 µg/mL. The MIC (Klebsiella pneumoniae [18]) was 8 µg/mL, the “fold change (FC)” value (Pseudomonas aeruginosa [19]) was “>=4” and the “fold change (FC)” value (Acinetobacter baumannii [20]) was “>=4”. For the same compound, the “fold change (FC)” value (Klebsiella pneumoniae [21]) was “>=4”, the “fold change (FC)” value (Pseudomonas aeruginosa [22]) was “>=4” and the MIC (Acinetobacter baumannii [23]) was at most 0.125 µg/mL. The MIC (Klebsiella pneumoniae [24]) was at most 0.125 µg/mL, the MIC (Klebsiella pneumoniae [25]) was over 128 µg/mL and the MIC (Pseudomonas aeruginosa [26]) was 4 µg/mL. The MIC (Klebsiella pneumoniae [27]) was over 128 µg/mL, the “fold change (FC)” value (Klebsiella pneumoniae [28]) was “>=4” and the MIC (Acinetobacter baumannii [29]) was 0.125 µg/mL. For the same compound, the “fold change (FC)” value (Pseudomonas aeruginosa [30]) was “>=4”, the “fold change (FC)” value (Acinetobacter baumannii [31]) was “>=4” and the “fold change (FC)” value (Acinetobacter baumannii [32]) was “>=4”. The MIC (Acinetobacter baumannii [33]) was over 128 µg/mL and the “fold change (FC)” value (Escherichia coli [34]) was “>=4”.

— ChEMBL document CHEMBL5357066, “Development of Novel Membrane Disrupting Lipoguanidine Compounds Sensitizing Gram-Negative Bacteria to Antibiotics” (ACS Med Chem Lett, 2024)
